What all share (type): functional
Assay [1] relates to Plasmodium yoelii nigeriensis. The assay is described as follows: Antimalarial activity against multidrug-resistant Plasmodium yoelii nigeriensis in mice (Mus musculus) at 96 mg/kg/day peroral dose after 4 days. Conditions: route oral. The essentials: (§1)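 Colony-bred Swiss mice (25 ± 1 g) were given 1 × 10⁶ parasitized RBC on day 0. Groups of five were dosed orally from day 0 to 3 in two divided doses daily, 0.1 mL per dose, in groundnut oil (hemisuccinates in 5% NaHCO₃). Parasitemia was read from thin blood smears on days 4–28. % suppression = [(C − T)/C] × 100 against untreated controls. β-Arteether served as positive control.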

The subject of assay [2] is Plasmodium yoelii nigeriensis. Put plainly: Antimalarial activity against multidrug-resistant Plasmodium yoelii nigeriensis in mice (Mus musculus) at 48 mg/kg/day peroral dose over 4 days. The conditions noted are these: route oral. Put shortly:
as §1

In assay [3] the test system is Plasmodium yoelii nigeriensis. The assay is described as follows: Antimalarial activity against multidrug-resistant Plasmodium yoelii nigeriensis in mice (Mus musculus) at 24 mg/kg/day peroral dose after 4 days. Conditions: route oral. The essentials: as §1
A further assay has as its system Mus musculus. Put plainly: Survival of mouse at 48 mg/kg/day, po after 28 days. The essentials: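 Swiss mice (25 ± 1 g) were infected with 1 × 10⁶ parasitized RBC on day 0. Five mice per dose were treated orally on days 0–3, twice daily, in groundnut oil or 5% NaHCO₃. Parasitemia was followed by thin smears to day 28. Protection is the percentage of treated mice surviving beyond day 28. β-Arteether served as positive control.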

Assay [4] has as its system Plasmodium yoelii nigeriensis. Put plainly: Antimalarial activity against multidrug-resistant Plasmodium yoelii nigeriensis in mice (Mus musculus) at 30 mg/kg/day peroral dose after 4 days. Conditions: route oral.
In assay [5] the test system is Plasmodium yoelii nigeriensis. The assay is described as follows: Antimalarial activity against multidrug-resistant Plasmodium yoelii nigeriensis in mice (Mus musculus) at 100 mg/kg/day peroral dose after 4 days. The conditions noted are these: route oral.

Drawing on ChEMBL document CHEMBL1147651, “Orally active 1,2,4-trioxanes: synthesis and antimalarial assessment of a new series of 9-functionalized 3-(1-arylvinyl)-1,2,5-trioxaspiro[5.5]undecanes against multi-drug-resistant plasmodium yoelii nigeriensis in mice” (2006), this text covers Activity for 41 compounds.

As to `C=C(c1ccc(-c2ccccc2)cc1)C1COC2(CCC(=O)CC2)OO1` (centres undefined), the Activity in assay [1] is listed as 92%. Compound `C=C(c1ccccc1)C1COC2(CCC(=O)CC2)OO1` (centres undefined) came in with an Activity in assay [1] of 7%. In assay [1], `C=C(c1ccccc1)C1COC2(CCC(O)CC2)OO1` (centres undefined) had an Activity of 78%. `C=C(c1ccc(-c2ccccc2)cc1)C1COC2(CCC(OC(=O)CCC(=O)O)CC2)OO1` (centres undefined) gave an Activity in assay [1] of 99%. Consider `C=C(c1ccc(-c2ccccc2)cc1)C1COC2(CCC(O)CC2)OO1` (centres undefined), for which the Activity in assay [1] is reported as 91%. In turn, `C=C(c1ccccc1)C1COC2(CCC(OC(=O)CCC(=O)O)CC2)OO1` (centres undefined) returned an Activity in assay [1] of 82%. In assay [1], `C=C(c1ccccc1)C1COC2(CCC(C)(O)CC2)OO1` (centres undefined) yielded an Activity of 92%. `C=C(c1ccccc1)C1COC2(CCC(=C(C)C(=O)OCC)CC2)OO1` (centres undefined): the Activity in assay [1] was found to be 39%. Consider `C=C(c1ccc(-c2ccccc2)cc1)C1COC2(CCC(=C(C)C(=O)OCC)CC2)OO1` (centres undefined), for which the Activity in assay [1] and in assay [2] was 100% each time. With `C=C(c1ccccc1)C1COC2(CCC(O)(c3ccccc3)CC2)OO1` (centres undefined), the Activity in assay [1] was 95%.

In assay [1], `C=C(c1ccc(Cl)cc1)C1COC2(CCC(=C(C)C(=O)OCC)CC2)OO1` (centres undefined) gave an Activity of 87%.

In assay [1], `C=C(c1ccc(Cl)cc1)C1COC2(CCC(OC(=O)CCC(=O)O)CC2)OO1` (centres undefined) had an Activity of 39%. In the case of `C=C(c1ccc(Cl)cc1)C1COC2(CCC(=CC(=O)OCC)CC2)OO1` (centres undefined), the Activity in assay [3], in assay [1] and in assay [2] was 100% each time. Compound `C=C(c1ccc(C)cc1)C1COC2(CCC(OC(=O)CCC(=O)O)CC2)OO1` (centres undefined) gave an Activity in assay [1] of 97%. Regarding `C=C(c1ccc(OC)cc1)C1COC2(CCC(=CC(=O)OCC)CC2)OO1` (centres undefined), the Activity in assay [1] is 100%; in the assay with Mus musculus it was 40%; in assay [2], 100%. With `C=C(c1ccc(Cl)cc1)C1COC2(CCC(O)CC2)OO1` (centres undefined), in assay [1], the Activity amounted to 74%.

In assay [1], `C=C(c1ccc(C)cc1)C1COC2(CCC(O)CC2)OO1` (centres undefined) had an Activity of 37%. As for `C=C(c1ccc(C2CCCCC2)cc1)C1COC2(CCC(=CC(=O)OCC)CC2)OO1` (centres undefined), the values for the Activity (in assay [1]; in the assay with Mus musculus; in assay [2]) were 100%, 40% and 100%, respectively. For `C=C(c1ccc(C)cc1)C1COC2(CCC(=O)CC2)OO1` (centres undefined), in assay [1], the Activity is 7%. The compound `C=C(c1ccc(Cl)cc1)C1COC2(CCC(=O)CC2)OO1` (centres undefined) displayed an Activity in assay [1] of 18%. In turn, `C=C(c1ccc(OC)cc1)C1COC2(CCC(=C(C)C(=O)OCC)CC2)OO1` (centres undefined) yielded an Activity in assay [1] of 18%. For `C=C(c1ccc2ccccc2c1)C1COC2(CCC(=CC(=O)OCC)CC2)OO1` (centres undefined), the Activity in assay [3], in assay [1] and in assay [2] was 100% in each case. The compound `C=C(c1ccc2ccccc2c1)C1COC2(CCC(=C(C)C(=O)OCC)CC2)OO1` (centres undefined) yielded an Activity in assay [1] of 97%. Take `C=C(c1ccc(C2CCCCC2)cc1)C1COC2(CCC(=O)CC2)OO1` (centres undefined): the Activity in assay [1] was 100%. In turn, `C=C(c1ccc2ccccc2c1)C1COC2(CCC(=O)CC2)OO1` (centres undefined) registered an Activity in assay [1] of 15%. `C=C(c1ccccc1)C1COC2(CCC(=CC(=O)OCC)CC2)OO1` (centres undefined): the Activity in assay [3] was determined as 99%; in assay [1] it was 100%; in assay [2] it was 100%. For the compound `C=C(c1ccc(OC)cc1)C1COC2(CCC(=O)CC2)OO1` (centres undefined), the Activity in assay [1] is 32%. Compound `C=C(c1ccc(C)cc1)C1COC2(CCC(=C(C)C(=O)OCC)CC2)OO1` (centres undefined) showed an Activity in assay [1] of 100%. As to `C=C(c1ccc(C)cc1)C1COC2(CCC(=CC(=O)OCC)CC2)OO1` (centres undefined), the Activity in assay [3], in assay [1] and in assay [2] was 100% in each case. `C=C(c1ccc(C2CCCCC2)cc1)C1COC2(CCC(=C(C)C(=O)OCC)CC2)OO1` (centres undefined) came in with an Activity in assay [1] of 100%. `C=C(c1ccc(-c2ccccc2)cc1)C1COC2(CCC(=CC(=O)OCC)CC2)OO1` (centres undefined): the results for the Activity in assay [1] and in assay [2] were 100% and 93%, respectively. Compound `C=C(c1ccccc1)C1COC2(CCC(O)(CC(=O)OCC)CC2)OO1` (stereo in doubt; 24a) showed an Activity in assay [1] of 87%. As for `C=C(c1ccccc1)C1COC2(CCC(O)(CC(=O)OCC)CC2)OO1` (stereo in doubt; 24b), the Activity in assay [1] is listed as 37%. In assay [1], `C=C(c1ccc(-c2ccccc2)cc1)C1COC2(CCC(O)(CC(=O)OCC)CC2)OO1` (stereo in doubt; 25a) had an Activity of 93%. On the same count and under the same terms, next, `C=C(c1ccc(-c2ccccc2)cc1)C1COC2(CCC(O)(CC(=O)OCC)CC2)OO1` (stereo in doubt; 25b): 97%; `C=C(c1ccc(Cl)cc1)C1COC2(CCC(O)(CC(=O)OCC)CC2)OO1` (stereo in doubt; 26a): 31%; `C=C(c1ccc(Cl)cc1)C1COC2(CCC(O)(CC(=O)OCC)CC2)OO1` (stereo in doubt; 26b): 74%. With `CCO[C@H]1O[C@@H]2O[C@@]3(C)CC[C@H]4[C@H](C)CC[C@@H]([C@H]1C)[C@@]24OO3` [ARTEMOTIL], the Activity in assay [3] and in assay [2] was 100% each time.

For the compound `CCN(CC)CCCC(C)Nc1ccnc2cc(Cl)ccc12` (centres undefined) [CHLOROQUINE], the Activity in assay [4] and in assay [5] was 100% in each case. As to `CCCCN(CCCC)CCC(O)c1cc2c(Cl)cc(Cl)cc2c2cc(C(F)(F)F)ccc12` (centres undefined) [HALOFANTRINE], the Activity in assay [4] and in assay [5] was 100% throughout. In the case of `OC(c1cc(C(F)(F)F)nc2c(C(F)(F)F)cccc12)C1CCCCN1` (centres undefined) [MEFLOQUINE], the Activity in assay [4] and in assay [5] was 100% throughout.
